Assay results: PMC7867784 (Translational Lung Cancer Research, 2021)
Values joined by “and” are separate entries in the source; they are usually repeats but may differ in a detail not shown here. Identical values can stand only once. Like-named read-outs stand apart in the source and are kept apart here.

How the values were obtained:
[1] = cited from earlier work; for Cmax: AF-002JG study; for AUC0-10: global study
[2] = ALL-RET pharmacokinetic analysis; format: in vivo, human; details: for free fraction of Cmin in a steady state: 450 mg BID; for AUC / Cmax / concentration at 10 h / Tmax: human, plasma, oral; for concentration at 10 h: Cmin (plasma concentration at 10 h after administration), mean ± SD [min–max]; for Tmax: median [min–max]
[3] = tested on: RET-rearranged NSCLC; details: 600 mg BID, non-Japanese RET rearrangement NSCLC, out of 8 patients; cited from earlier work
[4] = tested on: RET-rearranged NSCLC; assay: ALL-RET phase 1/2 trial: antitumor efficacy; format: in vivo, human
How it was run: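 Patients with RET-rearranged NSCLC confirmed by at least 2 of 3 methods (multiplex RT-PCR, break-apart FISH, targeted NGS), previously treated with ≥1 chemotherapy regimen, ECOG PS 0–2, with measurable lesions. The test compound was given BID in 21-day cycles until respite, dose reduction or discontinuation criteria were met. Response was assessed by RECIST v1.1 on central review. DCR was defined as CR+PR+SD lasting at least 8 weeks.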

[5] = 450 mg, Day 15, 450 mg BID, N=5
[6] = 600 mg, Day 15, 600 mg BID, N=3
[7] = 450 mg BID, 25 RET-TKI-naïve patients
[8] = 450 mg BID, RET-TKI-naïve (n=25)
[9] = 450 mg BID, of 25 RET-TKI-naïve patients

Structure (SMILES): CCc1cc2c(cc1N1CCC(N3CCOCC3)CC1)C(C)(C)c1[nH]c3cc(C#N)ccc3c1C2=O [alectinib]
- Cmax ([1]; 460 mg BID): 618 ± 165 ng/mL
- AUC0-10 ([1]; 460 mg BID): 4,980±1,340 ng·h/mL
- Cmax ([1]; 600 mg BID): 676 ± 186 ng/mL
- AUC0-10 ([1]; 600 mg BID): 5,400±1,400 ng·h/mL
- free fraction of Cmin in a steady state [2]: < 4.8 ng/mL
- free fraction of Cmin in a steady state ([2]; equivalent of ng/mL value): < 10 nM
- AUC ([2]; 450 mg): 4820 ng·h/mL
- Cmax ([2]; 450 mg): 576 ± 215 ng/mL
- concentration at 10 h ([2]; 450 mg, Day 1, 450 mg, N=6): 118 ng/mL
- concentration at 10 h [2, 5]: 483 ng/mL
- Tmax ([2]; 450 mg, Day 1, 450 mg, N=6): 5.91 h
- Tmax [2, 5]: 7.97 h
- AUC ([2]; 600 mg): 8600 ng·h/mL
- Cmax ([2]; 600 mg): 1050 ng/mL
- concentration at 10 h ([2]; 600 mg, Day 1, 600 mg, N=6): 278 ng/mL
- concentration at 10 h [2, 6]: 911 ng/mL
- Tmax ([2]; 600 mg, Day 1, 600 mg, N=6): 7.01 h
- Tmax [2, 6]: 5.77 h
- patients with PR [3]: 4
- patients who could continue treatment for more than 1 year ([4]; 450 mg BID): 5
- DCR (disease control rate, at 8 weeks) [4, 7]: 52%
- patients with disease stabilization for more than 1 year [4, 7]: 5
- patients with disease stabilization for more than 1 year, percent [4, 7]: 20%
- ORR (objective/overall response rate) ([4]; 450 mg BID, 25 RET-TKI-naïve patients, central review): 4%
- median PFS ([4]; 450 mg BID, 25 RET-TKI-naïve patients, 95% CI 2.0–5.4): 3.4 months
- median OS ([4]; 450 mg BID, 25 RET-TKI-naïve patients, 95% CI 5.4–NE): 19.0 months and 19 months
- Best overall response NE (not evaluated), % [4, 8]: 8%
- Best overall response PD, % [4, 8]: 40%
- Best overall response PR, % [4, 8]: 4%
- Best overall response SD, % [4, 8]: 48%
- patients with disease control at 8 weeks [4, 9]: 13
- patients with objective response [4, 9]: 1
- treatment duration of the patient who showed PR ([4]; one patient with KIF5B-RET, phase 2, 450 mg BID): ~2 years
- activity against RET-rearranged NSCLC (conclusion) ([4]; phase 1/2, Japanese patients): limited activity
